Data published in ChEMBL document CHEMBL1165887, “Structure-activity relationships of monomeric C2-aryl pyrrolo[2,1-c][1,4]benzodiazepine (PBD) antitumor agents” (J Med Chem, 2010).
pIC50: −log10 of the molar value.

Columns and labels:
K562 = assay: Cytotoxicity against human K562 cells after 96 hrs by alamar blue assay; assay type: functional, cell-based; conditions: K562, 96 h
How it was run: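 K562 cells kept in RPMI with 10% fetal calf serum and 2 mM glutamine, seeded at 10⁴ cells/mL. Compounds serially diluted in DMSO and added in triplicate; exposure 96 h at 37 °C, 5% CO₂. Alamar Blue (1 μM final) then added for a further 4 h; read by fluorescence emission at 580-620 nm.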

[1] = Growth inhibition of human NCI60 cells after 48 hrs by SRB assay; assay type: functional; conditions: NCI60, 48 h; for CC50: read-out: LC50 (the source's name)

| SMILES | pIC50 (K562) | GI50 [1] [nM] | TGI [1] [nM] | CC50 [1] [nM] |
| --- | --- | --- | --- | --- |
| COc1cc2c(cc1OC)C(=O)N1C=C(c3ccc(C(=O)N4CCN(C)CC4)cc3)C[C@H]1C=N2 | 7.23 | 15 | 710 | 13800 |
| COc1cc2c(cc1OC)C(=O)N1C=C(c3ccc(C(=O)O)cc3)C[C@H]1C=N2 | < 6.00 | 13200 | 23400 | 25100 |
| COc1cc2c(cc1OC)C(=O)N1C=C(c3cccc(Cl)c3)C[C@H]1C=N2 | 7.71 | 17 | 100 | 540 |
| COc1cc2c(cc1OC)C(=O)N1C=C(c3cccc([N+](=O)[O-])c3)C[C@H]1C=N2 | 7.24 | 5 | 50 | 5620 |
| COc1cc2c(cc1OC)C(=O)N1C=C(c3ccc(N4CCN(C)CC4)cc3)C[C@H]1C=N2 | 9.20 | 5 | 80 | 8320 |
| COc1cc2c(cc1OC)C(=O)N1C=C(c3ccc4[nH]ccc4c3)C[C@H]1C=N2 | 7.90 | 5 | 40 | 7080 |
| COc1cc2c(cc1OC)C(=O)N1C=C(c3cccc(C(=O)O)c3)C[C@H]1C=N2 | < 6.00 |  |  |  |
| COc1cc2c(cc1OC)C(=O)N1C=C(c3cccc(N)c3)C[C@H]1C=N2 | 7.23 | 4 | 50 | 5890 |
| COc1cc2c(cc1OC)C(=O)N1C=C(c3ccc4ccccc4c3)C[C@H]1[C@H](S(=O)(=O)O)N2 | 8.74 | 2 | 20 | 45.4 |
| COc1cc2c(cc1OC)C(=O)N1C=C(c3ccc(C(=O)NCCCN(C)C)cc3)C[C@H]1C=N2 | 6.78 | 58 | 830 | 35500 |
| COc1cc2c(cc1OC)C(=O)N1C=C(c3cc4ccccc4o3)C[C@H]1C=N2 | 7.97 | 6 | 50 | 440 |
| COc1cc2c(cc1OC)C(=O)N1C=C(c3ccc(C(=O)NCCO)cc3)C[C@H]1C=N2 | 6.79 | 158 | 1860 | 12600 |
| COc1cc2c(cc1OC)C(=O)N1C=C(c3cccc(C(F)(F)F)c3)C[C@H]1C=N2 | 7.33 | 6 | 30 | 1350 |
| COc1ccc([C@H]2C[C@H]3C=Nc4cc(OC)c(OC)cc4C(=O)N3C2)cc1 | < 6.00 | 9770 | 43600 | 91200 |
| COc1cc2c(cc1OC)C(=O)N1C=C(c3ccc4ncccc4c3)C[C@H]1[C@H](S(=O)(=O)O)N2 | 8.89 | 0.2 | 4 | 1.4 |
| COc1cc2c(cc1OC)C(=O)N1C=C(c3ccc([N+](=O)[O-])cc3)C[C@H]1C=N2 | 7.88 | 4 | 70 | 6920 |
| COc1cc2c(cc1OC)C(=O)N1C=C(c3ccc(N4CCOCC4)cc3)C[C@H]1C=N2 | 8.06 | 5 | 160 | 13200 |
| COc1cc2c(cc1OC)C(=O)N1C=C(c3cccc4c3Sc3ccccc3S4)C[C@H]1C=N2 | < 6.00 | 501 | 1740 | 8910 |
| COc1cc2c(cc1OC)C(=O)N1C=C(c3cccc4ccccc34)C[C@H]1C=N2 | 6.24 | 138 | 950 | 13900 |
| COc1cc2c(cc1OC)C(=O)N1C=C(c3ccncc3)C[C@H]1C=N2 | 7.54 | 18 | 600 | 26900 |
| COc1cc2c(cc1OC)C(=O)N1C=C(c3cccc(C#N)c3)C[C@H]1C=N2 | 7.82 | 4 | 560 | 16200 |
| COc1cc2c(cc1OC)C(=O)N1C=C(c3ccc4ccc5cccc6ccc3c4c56)C[C@H]1C=N2 | 7.06 | 398 | 1440 | 10700 |
| COc1cc2c(cc1OC)C(=O)N1C=C(c3ccccc3C(F)(F)F)C[C@H]1C=N2 | 6.59 | 16 | 160 | 4360 |
| COc1cc2c(cc1OC)C(=O)N1C=C(c3ccccc3)C[C@H]1[C@H](S(=O)(=O)O)N2 | 7.78 | 54 | 430 | 2.5 |
| COc1cc2c(cc1OC)C(=O)N1C=C(/C=C/c3ccc(C)cc3)C[C@H]1C=N2 | 7.39 | 2 | 50 | 440 |
| COc1cc2c(cc1OC)C(=O)N1C=C(c3cccc(C(=O)NCCCN(C)C)c3)C[C@H]1C=N2 | 6.56 | 102 | 850 | 14100 |
| COc1cc2c(cc1OC)C(=O)N1C=C(c3cccc(F)c3)C[C@H]1C=N2 | 8.19 | 3 | 50 | 16600 |

| SMILES | pIC50 (K562) | GI50 [1] [nM] | TGI [1] [nM] | CC50 [1] [nM] |
| --- | --- | --- | --- | --- |
| COc1cc2c(cc1OC)C(=O)N1C=C(c3ccc(C(=O)NCCN(C)C)cc3)C[C@H]1C=N2 | 6.94 | 19 | 90 | 3890 |
| C=CC1=CN2C(=O)c3cc(OC)c(OC)cc3N=C[C@@H]2C1 | 8.57 | 78 | 1230 | 30200 |
| CCOc1ccc2cc(C3=CN4C(=O)c5cc(OC)c(OC)cc5N=C[C@@H]4C3)ccc2c1 | 7.90 | 2 | 20 | 1950 |
| COc1cc2c(cc1OC)C(=O)N1C=C(c3cnn(C)c3)C[C@H]1C=N2 | 7.91 | 3 | 50 | 5370 |
| COc1cc2c(cc1OC)C(=O)N1C=C(c3ccc(F)cc3)C[C@H]1[C@H](S(=O)(=O)O)N2 | 7.79 | 5 | 40 | 1.6 |
| COc1cc2c(cc1OC)C(=O)N1C=C(c3c(F)cccc3F)C[C@H]1C=N2 | 8.15 | 25 | 330 | 4360 |
| COc1cc2c(cc1OC)C(=O)N1C=C(c3c(OC)cccc3OC)C[C@H]1C=N2 | 7.21 | 110 | 1100 | 11700 |
| COc1cc2c(cc1OC)C(=O)N1C=C(c3ccc(NC(C)=O)cc3)C[C@H]1C=N2 | 7.53 | 6 | 200 | 11500 |
| COc1cc2c(cc1OC)C(=O)N1C=C(c3cc4ccccc4s3)C[C@H]1C=N2 | 7.57 | 5 | 90 | 540 |
| COc1cc2c(cc1OC)C(=O)N1C=C(c3ccc(OCCCN(C)C)cn3)C[C@H]1C=N2 | 8.03 | 4 | 60 | 4070 |
| COc1cc2c(cc1OC)C(=O)N1C=C(c3cccc(OC(F)(F)F)c3)C[C@H]1C=N2 | 7.12 | 6 | 180 | 7240 |
| COc1cc2c(cc1OC)C(=O)N1C=C(c3cccnc3)C[C@H]1C=N2 | 7.74 | 5 | 70 | 17000 |
| COc1cc2c(cc1OC)C(=O)N1C=C(c3cccc(C(=O)NCCN(C)C)c3)C[C@H]1C=N2 | 6.92 | 27 | 1860 | 10500 |
| COc1cc2c(cc1OC)C(=O)N1C=C(/C=C/c3ccc(F)cc3)C[C@H]1C=N2 | 9.89 | 5 | 10 | 1100 |
| COc1cc2c(cc1OC)C(=O)N1C=C(/C=C/c3ccc(Cl)cc3)C[C@H]1C=N2 | 7.81 | 5 | 20 | 1000 |
| COc1cc2c(cc1OC)C(=O)N1C=C(c3cccc4c3oc3ccccc34)C[C@H]1C=N2 | 6.79 | 49 | 210 | 2820 |
| COc1ccc2cc(C3=CN4C(=O)c5cc(OC)c(OC)cc5N=C[C@@H]4C3)ccc2c1 | 8.64 | 0.9 | 7 | 270 |
| COc1cc2c(cc1OC)C(=O)N1CCC[C@H]1C=N2 | 6.31 | 2140 | 19000 | 57500 |
| COc1cc2c(cc1OC)C(=O)N1C=C(c3ccc(Cl)c(Cl)c3)C[C@H]1C=N2 | 6.97 | 3 | 50 | 3020 |
| COc1cc2c(cc1OC)C(=O)N1C=C(/C=C/c3ccccc3)C[C@H]1C=N2 | 10.00 | 4 | 20 | 1580 |
| COc1cc2c(cc1OC)C(=O)N1C=C(c3cccc(C)c3)C[C@H]1C=N2 | 8.02 | 5 | 70 | 7580 |
| COc1cc2c(cc1OC)C(=O)N1C=C(c3ccc(C(N)=O)cc3)C[C@H]1C=N2 | 7.81 | 9 | 460 | 13800 |
| COc1cc2c(cc1OC)C(=O)N1C=C(c3cn[nH]c3)C[C@H]1C=N2 | 7.70 | 12 | 270 | 6460 |
| COc1cc2c(cc1OC)C(=O)N1C=C(/C=C/c3ccc(C(F)(F)F)cc3)C[C@H]1C=N2 | 7.51 | 3 | 20 | 1100 |
| COc1cc2c(cc1OC)C(=O)N1C=CC[C@H]1C=N2 | 7.84 | 1350 | 8130 | 60200 |
| COc1cc2c(cc1OC)C(=O)N1C=C(c3ccc(O)cc3)C[C@H]1C=N2 | 7.99 | 2 | 80 | 3390 |
| COc1cc2c(cc1OC)C(=O)N1C=C(c3ccc(Br)cc3)C[C@H]1C=N2 | 6.63 |  |  |  |
